ChEMBL document CHEMBL4673223, “Synthesis, Biological, and Structural Explorations of New Zwitterionic Derivatives of 14- O-Methyloxymorphone, as Potent μ/δ Opioid Agonists and Peripherally Selective Antinociceptives” (J Med Chem, 2019)
Activity calls are given as the source filed them. The calls are words filed in the database; no cut-off is given here.

Experiments:
[1] = Selectivity index, ratio of Ki for displacement of [3H]U69,593 from kappa opioid receptor in guinea-pig brain membranes to Ki for displacement of [3H]DAMGO from mu opioid receptor in rat brain membranes; assay type: cell membranes
Summary of the method: (§1)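 Guinea-pig brain membranes (0.3–0.5 mg protein) in 50 mM Tris-HCl, pH 7.4, were incubated with 1 nM [3H]U69,593 for 30 min at 30 °C, with 10 μM naloxone defining nonspecific binding. MOR was measured on rat brain membranes with 1 nM [3H]DAMGO for 45 min at 35 °C. Samples were filtered and scintillation counted, and Ki was obtained by Cheng–Prusoff; duplicates, 3–4 experiments.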

[2] = biological target: Delta-type opioid receptor (Homo sapiens) (UniProt P41143); assay: Displacement of [3H]diprenorphine from human DOR expressed in CHO cell membranes incubated for 60 mins liquid scintillation counting assay; conditions: Cell membrane, filed as agonist
Sequence of Delta-type opioid receptor (Homo sapiens) (P41143 whole entry): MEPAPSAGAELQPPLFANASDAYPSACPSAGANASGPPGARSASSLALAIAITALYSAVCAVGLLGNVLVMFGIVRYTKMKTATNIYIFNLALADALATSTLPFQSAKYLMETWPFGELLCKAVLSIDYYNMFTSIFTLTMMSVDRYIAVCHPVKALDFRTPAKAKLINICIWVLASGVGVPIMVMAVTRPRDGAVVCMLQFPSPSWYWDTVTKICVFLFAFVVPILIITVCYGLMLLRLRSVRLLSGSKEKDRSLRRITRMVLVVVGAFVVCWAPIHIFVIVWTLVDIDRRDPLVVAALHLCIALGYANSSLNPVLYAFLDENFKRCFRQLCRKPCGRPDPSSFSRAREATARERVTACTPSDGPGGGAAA
Summary of the method: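 Membranes from CHO cells expressing human DOR (15–20 μg) in 50 mM Tris-HCl, pH 7.4, were incubated with 0.2 nM [3H]diprenorphine and varied test concentrations for 60 min at 25 °C. Nonspecific binding was set with 1–10 μM unlabeled diprenorphine. Samples were GF/C filtered and scintillation counted.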

[3] = biological target: Mu-type opioid receptor (Homo sapiens) (UniProt P35372); assay: Agonist activity at human MOR expressed in CHO cell membranes incubated for 60 mins scintillation counting assay relative to DAMGO; conditions: Cell membrane
Sequence of Mu-type opioid receptor (Homo sapiens) (P35372 whole entry): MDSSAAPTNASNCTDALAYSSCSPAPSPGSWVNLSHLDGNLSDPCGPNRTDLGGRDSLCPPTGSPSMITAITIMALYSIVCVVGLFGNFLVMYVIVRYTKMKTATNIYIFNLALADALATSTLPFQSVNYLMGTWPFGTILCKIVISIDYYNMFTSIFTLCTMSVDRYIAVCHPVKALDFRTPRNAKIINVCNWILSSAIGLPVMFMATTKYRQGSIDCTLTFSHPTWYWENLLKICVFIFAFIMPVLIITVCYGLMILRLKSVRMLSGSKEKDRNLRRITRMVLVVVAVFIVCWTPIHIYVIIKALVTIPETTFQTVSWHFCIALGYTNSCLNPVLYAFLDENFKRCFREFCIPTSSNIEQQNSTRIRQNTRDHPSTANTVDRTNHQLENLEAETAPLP
Summary of the method: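 CHO-hMOR or CHO-hKOR membranes (5–10 μg) were incubated 60 min at 25 °C in HEPES/MgCl2/NaCl buffer, pH 7.4, with 0.05 nM [35S]GTPγS, 10 μM GDP and varied test concentrations. Nonspecific binding was set with 10 μM GTPγS. Samples were filtered and scintillation counted. % stimulation was taken from concentration–response curves relative to the full agonist (DAMGO for MOR, U69,593 for KOR). Duplicates, 3–4 experiments.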

[4] = species: Rattus norvegicus; assay: Selectivity index, ratio of Ki for displacement of [3H][Ile5,6]deltorphin II from delta opioid receptor in rat brain membranes to Ki for displacement of [3H]DAMGO from mu opioid receptor in rat brain membranes; assay type: cell membranes
Summary of the method: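 Rat brain membranes (cerebella removed; 0.3–0.5 mg protein) in 50 mM Tris-HCl, pH 7.4, were incubated 45 min at 35 °C with 1 nM [3H]DAMGO (MOR) or 0.5 nM [3H][Ile5,6]deltorphin II (DOR) plus varied test concentrations. Nonspecific binding was set with 10 μM naloxone. Samples were GF/C filtered, washed and scintillation counted. Ki was obtained by Cheng–Prusoff; duplicates, 3–4 experiments.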

[5] = system: Mus musculus; assay: Antinociceptive activity in sc dosed CD1 mouse assessed as inhibition of the writhing response after 30 mins post dose by acetic acid-induced writhing assay; assay type: functional; conditions: 0.5 h
[6] = system: Mus musculus; assay: Antinociceptive activity in CD1 mouse assessed as inhibition of the writhing response at 50 ug/kg, sc and co-administered with 1 mg/kg naloxone methiodide and measured after 30 mins post dose by acetic acid-induced writhing assay; assay type: functional, organism-based; conditions: dose 50.0 µg/kg
Summary of the method: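 Male CD1 mice (30–35 g) received the agonist sc in saline (10 μL/g) together with sc naloxone methiodide 1 mg/kg. At 25 min, 0.6% acetic acid was given ip, and writhes were counted over a 10 min observation period (30 min post-dose). Results were expressed as mean writhes versus saline control and agonist-alone groups; n = 6–7 mice per group; ANOVA with Tukey post hoc.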

[7] = biological target: Kappa-type opioid receptor (Cavia porcellus, UniProt P41144); assay: Displacement of [3H]U69,593 from kappa opioid receptor in guinea-pig brain membranes incubated for 30 mins by liquid scintillation counting method; assay type: cell membranes, Membrane; summary of the method: as §1
Sequence of Kappa-type opioid receptor (P41144 whole entry): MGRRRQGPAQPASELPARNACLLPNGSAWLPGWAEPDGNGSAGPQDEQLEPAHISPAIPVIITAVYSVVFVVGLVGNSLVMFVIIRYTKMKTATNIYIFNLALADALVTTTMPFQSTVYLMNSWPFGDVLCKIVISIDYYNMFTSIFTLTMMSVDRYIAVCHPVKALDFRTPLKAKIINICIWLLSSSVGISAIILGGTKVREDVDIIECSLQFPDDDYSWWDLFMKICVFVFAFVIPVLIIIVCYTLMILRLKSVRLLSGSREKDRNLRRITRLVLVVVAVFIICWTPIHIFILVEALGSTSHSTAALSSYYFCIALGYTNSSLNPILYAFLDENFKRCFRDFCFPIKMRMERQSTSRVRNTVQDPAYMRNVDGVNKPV

SMILES	Ratio Ki [1]	Activity [2]	Activity ([3]; filed as agonist) [%]	Ratio Ki [4]	ED50 [5] [mg/kg]	Activity [6]	Ki [7] [nM]	Activity ([3]; filed as partial agonist) [%]
CO[C@@]12CC[C@@H](N[C@H](Cc3ccccc3)C(=O)O)[C@@H]3Oc4c(O)ccc5c4[C@@]31CCN(C)[C@@H]2C5	109	Active	78	0.9				
CO[C@@]12CC[C@@H](N[C@@H](CC(N)=O)C(=O)O)[C@@H]3Oc4c(O)ccc5c4[C@@]31CCN(C)[C@@H]2C5	82	Active		1.8				
CO[C@@]12CC[C@H](N[C@@H](CCCCN)C(=O)O)[C@@H]3Oc4c(O)ccc5c4[C@@]31CCN(C)[C@@H]2C5	66	Active		6.7				
CO[C@@]12CC[C@@H](N[C@H](C)C(=O)O)[C@@H]3Oc4c(O)ccc5c4[C@@]31CCN(C)[C@@H]2C5		Active						
CO[C@@]12CC[C@@H](N[C@@H](CO)C(=O)O)[C@@H]3Oc4c(O)ccc5c4[C@@]31CCN(C)[C@@H]2C5	71	Active		2.5				
CO[C@@]12CC[C@H](N[C@H](Cc3ccccc3)C(=O)O)[C@@H]3Oc4c(O)ccc5c4[C@@]31CCN(C)[C@@H]2C5	125	Active		6	0.0181			
CO[C@@]12CC[C@@H](NCCC(=O)O)[C@@H]3Oc4c(O)ccc5c4[C@@]31CCN(C)[C@@H]2C5	69	Active	78	13				
CO[C@@]12CC[C@@H](N[C@@H](C(=O)O)C(C)C)[C@@H]3Oc4c(O)ccc5c4[C@@]31CCN(C)[C@@H]2C5	156	Active		1.6	0.014			
CO[C@@]12CC[C@H](N[C@H](C(=O)O)C3CCCCC3)[C@@H]3Oc4c(O)ccc5c4[C@@]31CCN(C)[C@@H]2C5	144	Active		12				
CO[C@@]12CC[C@H](N[C@@H](CCC(N)=O)C(=O)O)[C@@H]3Oc4c(O)ccc5c4[C@@]31CCN(C)[C@@H]2C5	108	Active		1.6				
CO[C@@]12CC[C@H](N[C@@H](CO)C(=O)O)[C@@H]3Oc4c(O)ccc5c4[C@@]31CCN(C)[C@@H]2C5	89	Active		2.4				
CO[C@@]12CC[C@H](N[C@@H](CC(=O)O)C(=O)O)[C@@H]3Oc4c(O)ccc5c4[C@@]31CCN(C)[C@@H]2C5	37	Active		11				
CO[C@@]12CC[C@H](N[C@H](C)C(=O)O)[C@@H]3Oc4c(O)ccc5c4[C@@]31CCN(C)[C@@H]2C5		Active						
CO[C@@]12CC[C@@H](N[C@H](C(=O)O)C3CCCCC3)[C@@H]3Oc4c(O)ccc5c4[C@@]31CCN(C)[C@@H]2C5	71	Active		0.8		inactive		
CO[C@@]12CC[C@H](N[C@@H](C)C(=O)O)[C@@H]3Oc4c(O)ccc5c4[C@@]31CCN(C)[C@@H]2C5		Active			0.016		142	
CO[C@@]12CC[C@H](NCCCC(=O)O)[C@@H]3Oc4c(O)ccc5c4[C@@]31CCN(C)[C@@H]2C5	59	Active		16				
CO[C@@]12CC[C@@H](N[C@@H](CCC(=O)O)C(=O)O)[C@@H]3Oc4c(O)ccc5c4[C@@]31CCN(C)[C@@H]2C5	108	Active		0.7				
CO[C@@]12CC[C@H](NCCC(=O)O)[C@@H]3Oc4c(O)ccc5c4[C@@]31CCN(C)[C@@H]2C5	140	Active		46				
CC[C@H](N[C@H]1CC[C@@]2(OC)[C@H]3Cc4ccc(O)c5c4[C@@]2(CCN3C)[C@H]1O5)C(=O)O	189	Active			0.0175			
CO[C@@]12CC[C@@H](N[C@@H](CC(=O)O)C(=O)O)[C@@H]3Oc4c(O)ccc5c4[C@@]31CCN(C)[C@@H]2C5	103	Active	74	6.6				

SMILES	Ratio Ki [1]	Activity [2]	Activity ([3]; filed as agonist) [%]	Ratio Ki [4]	ED50 [5] [mg/kg]	Activity [6]	Ki [7] [nM]	Activity ([3]; filed as partial agonist) [%]
CO[C@@]12CC[C@H](N[C@@H](Cc3c[nH]c4ccccc34)C(=O)O)[C@@H]3Oc4c(O)ccc5c4[C@@]31CCN(C)[C@@H]2C5	70	Active		2.8				
CO[C@@]12CC[C@H](NCC(=O)O)[C@@H]3Oc4c(O)ccc5c4[C@@]31CCN(C)[C@@H]2C5		Active						
CO[C@@]12CC[C@H](N[C@@H](C(=O)O)C(C)C)[C@@H]3Oc4c(O)ccc5c4[C@@]31CCN(C)[C@@H]2C5	119	Active		1.1				
CO[C@@]12CCC(N[C@@H](CCC(=O)O)C(=O)O)[C@@H]3Oc4c(O)ccc5c4[C@@]31CCN(C)[C@@H]2C5 (single isomer, unassigned)	60	Active		6.2				
CO[C@@]12CC[C@@H](NCCCC(=O)O)[C@@H]3Oc4c(O)ccc5c4[C@@]31CCN(C)[C@@H]2C5		Active		4.7				
CO[C@@]12CCC(=O)[C@@H]3Oc4c(O)ccc5c4[C@@]31CCN(C)[C@@H]2C5		Active						
CN1CC[C@]23c4c5ccc(O)c4O[C@H]2[C@@H](O)C=C[C@H]3[C@H]1C5 [MORPHINE]					0.437			
CO[C@@]12CC[C@@H](N[C@@H](CCC(N)=O)C(=O)O)[C@@H]3Oc4c(O)ccc5c4[C@@]31CCN(C)[C@@H]2C5	117	Active		2				
CO[C@@]12CC[C@@H](N[C@@H](Cc3ccc(O)cc3)C(=O)O)[C@@H]3Oc4c(O)ccc5c4[C@@]31CCN(C)[C@@H]2C5	58	Active		1.2				
CO[C@@]12CC[C@@H](N[C@H](C(=O)O)C(C)C)[C@@H]3Oc4c(O)ccc5c4[C@@]31CCN(C)[C@@H]2C5	100	Active	84	1.2				
CC[C@H](N[C@@H]1CC[C@@]2(OC)[C@H]3Cc4ccc(O)c5c4[C@@]2(CCN3C)[C@H]1O5)C(=O)O	110	Active	83	0.7		inactive		
CO[C@@]12CC[C@H](N[C@H](C(=O)N[C@@H](Cc3ccc(O)cc3)C(=O)O)C(C)C)[C@@H]3Oc4c(O)ccc5c4[C@@]31CCN(C)[C@@H]2C5	84	Active		1.5				84
CO[C@@]12CC[C@@H](N[C@@H](CCCCN)C(=O)O)[C@@H]3Oc4c(O)ccc5c4[C@@]31CCN(C)[C@@H]2C5	64	Active		6.3		inactive		
CO[C@@]12CC[C@H](N[C@@H](Cc3ccc(O)cc3)C(=O)O)[C@@H]3Oc4c(O)ccc5c4[C@@]31CCN(C)[C@@H]2C5	48	Active		2.6	0.0146			
CO[C@@]12CC[C@@H](N[C@H](C(=O)N[C@@H](Cc3ccc(O)cc3)C(=O)O)C(C)C)[C@@H]3Oc4c(O)ccc5c4[C@@]31CCN(C)[C@@H]2C5		Active		3.1				73
CN1CC[C@]23c4c5ccc(O)c4O[C@H]2[C@H](NCC(=O)O)CC[C@@]3(OCCCc2ccccc2)[C@H]1C5		Active						
CN1CC[C@]23c4c5ccc(O)c4O[C@H]2[C@@H](NCC(=O)O)CC[C@@]3(OCCCc2ccccc2)[C@H]1C5		Active						
CO[C@@]12CC[C@H](N[C@H](C(=O)O)C(C)C)[C@@H]3Oc4c(O)ccc5c4[C@@]31CCN(C)[C@@H]2C5	103	Active		1.2				
CO[C@@]12CC[C@H](N[C@@H](CC(N)=O)C(=O)O)[C@@H]3Oc4c(O)ccc5c4[C@@]31CCN(C)[C@@H]2C5	63	Active		2.9	0.0152			
